{
  "source": "paper PMC11566320",
  "about": "(Current Research in Pharmacology and Drug Discovery, 2024)",
  "key": {"[1]": {"test_system": "cancerous cells compared to the non-cancerous MCs", "details": "ref Khoury et al. (2022); cited from earlier work"}, "mice": {"test_system": "mice", "details": "cited from earlier work"}, "HaCaT-II-4 cells [2]": {"test_system": "HaCaT-II-4 cells", "experiment": "Cellular fractionation / intracellular distribution by ICP-MS", "type": "cell-based, human", "details": "3 μM, 24 h", "outline": "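HaCaT-II-4 cells adhered overnight at 37 °C, 5% CO2, then treated with 3 μM for 24 h. Washed thrice in cold PBS, trypsinised, pelleted (350 g, 5 min, 4 °C) and washed in PBS. Kit buffers gave the cytoplasmic fraction (on ice 5 min, 500 g), the membrane/organelle fraction (on ice 5 min, 8000 g) and a nuclear/cytoskeletal pellet. Results are % platinum per fraction; three independent experiments in triplicate, mean ± SEM.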"}, "HaCaT-II-4 cells [3]": {"test_system": "HaCaT-II-4 cells", "experiment": "Cell death analysis by flow cytometry", "type": "cell-based, human", "details": "3 μM", "outline": "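HaCaT-II-4 cells plated at 10^5 cells/ml in 6-well plates, adhered overnight, then exposed to 3 μM test compound for 48 or 72 h at 37 °C, 5% CO2, with a positive control. Harvested cells resuspended in Guava Nexin reagent (Annexin V-PE/7-AAD), 10 min in the dark. Flow cytometry on FL1-H vs FL2-H gave % early apoptosis, late apoptosis and necrosis. Three independent experiments in triplicate; mean ± SEM.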"}, "HaCaT-II-4 cells [4]": {"test_system": "HaCaT-II-4 cells", "experiment": "Cytotoxicity, WST-1 cell viability assay", "type": "cell-based, human", "details": "read-out: IC50 against HaCaT-II-4 cells, 72 h post-treatment", "outline": "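HaCaT-II-4 cells (passage 15) in DMEM with 10% FBS and 1% penicillin-streptomycin were seeded at 10,000 cells/100 μL per well. They were exposed for 72 h to 3-fold serial dilutions, 0.023–150 μM. Medium was replaced with fresh DMEM plus WST-1 for 4 h at 37 °C, and absorbance was read at 450 nm for viability. Three independent trials, each in triplicate; mean ± SEM.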"}, "[5]": {"test_system": "DMBA/TPA-induced skin tumors in BALB/c mice", "experiment": "DMBA/TPA induced skin carcinogenesis mouse model", "type": "in vivo", "details": "IP weekly; P-PENT 5 and 15 mg/kg, P-HEX 5, 15, 25 mg/kg, cisplatin 2.5 mg/kg"}, "HaCaT-II-4 cells [6]": {"test_system": "HaCaT-II-4 cells", "experiment": "Quantification of cellular uptake by ICP-MS", "type": "cell-based, human", "details": "3 μM, maximum at 24 h"}, "BALB/c mice": {"test_system": "BALB/c mice", "experiment": "Preliminary cisplatin treatment in BALB/c mice", "type": "in vivo", "details": "5 mg/kg dose, after few weeks of treatment, preliminary data"}, "[7]": {"details": "of body weight in mice, ref O'Dwyer et al., 1985, Korst et al., 1997"}},
  "note": "Read-outs that look alike come from different tables or passages of the source.",
  "data": [
    {"smiles": "COc1ccnc2c1ccc1c(OC)ccnc12.NC1CCCCC1N.O=[N+]([O-])[O-].O=[N+]([O-])[O-].[OH-].[OH-].[Pt+4]", "note": "[47OMESS(IV)]", "values": [
      {"measurement": "greater selectivity toward the cancerous cells compared to the non-cancerous MCs", "setting": "[1]", "value": "17–22 fold"}
    ]},
    {"smiles": "N.N.O=C([O-])C1(C(=O)[O-])CCC1.[Pt+2]", "note": "[Carboplatin]", "values": [
      {"measurement": "MTD as platinum", "setting": "mice; [7]", "value": 31.53, "unit": "mg Pt/Kg"}
    ]},
    {"smiles": "N.N.[Cl][Pt][Cl]", "note": "[Cisplatin]", "values": [
      {"measurement": "accumulation in cytoplasmic fraction (CF)", "setting": "HaCaT-II-4 cells [2]", "value": 38, "unit": "%"},
      {"measurement": "accumulation in membrane and organelle (MO) fraction", "setting": "HaCaT-II-4 cells [2]", "value": 47, "unit": "%"},
      {"measurement": "accumulation in nuclear and cytoskeletal (NC) fraction", "setting": "HaCaT-II-4 cells [2]", "value": 15, "unit": "%"},
      {"measurement": "necrosis", "setting": "HaCaT-II-4 cells [3]; 48 or 72 h", "value": "No evidence of significant necrosis"},
      {"measurement": "early and late apoptosis compared to the negative control", "setting": "HaCaT-II-4 cells [3]; 48 h and 72 h", "value": "significant (p < 0.0001) increase in both early and late apoptosis"},
      {"measurement": "MTD as platinum", "setting": "mice; BALB/c mice, ref Aston et al. (2017)", "value": 3.9, "unit": "mg Pt/Kg"},
      {"measurement": "IC50", "setting": "HaCaT-II-4 cells [4]", "value": "6.7 ± 0.76", "unit": "µM"},
      {"measurement": "week from which tumor volume was significantly decreased compared to control", "setting": "[5]", "value": 4, "unit": "week"},
      {"measurement": "maximum cellular uptake", "setting": "HaCaT-II-4 cells [6]", "value": 380, "unit": "nmol/10^6 cells"},
      {"measurement": "mortality", "setting": "BALB/c mice", "value": "causes significant mortality"}
    ]},
    {"smiles": "O=C1[O][Pt]2([NH][C@@H]3CCCC[C@H]3[NH]2)[O]C1=O", "note": "[Oxaliplatin]", "values": [
      {"measurement": "MTD as platinum", "setting": "mice; [7]", "value": 9.82, "unit": "mg Pt/Kg"}
    ]}
  ]
}
